This is a sample that favours compounds with a hit; in the whole collection about 1.2% have one here.
GalR3 antag = blocks the human galanin receptor 3. HEK293 GalR3-CNG cAMP membrane potential fluorescence; galR3 body fused to GalR1 C-terminus. inhibition, % at 3 µM. 0.44% of 360,000 active;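 active = inhibition above the screen-wide average plus 3 SD, cut at about 13% in these data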;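 also: forskolin and galanin both at EC90 stimulate the cells; cAMP rise reported by CNG channel membrane potential dye signal; 0% = forskolin plus galanin with DMSO and 100% = forskolin alone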
Rin1 Abl inh = human Rin1-Abl interaction inhibition | P00519+Q13671 | TR-FRET Rin1/Abl binding, biochemical | inhibition, % at 7.35 µM | 0.4% of 360,000 active; in the data active = inhibition above about 5%, passing the limit was not always enough
ARFGAP1 inhibitor = rat ARFGAP1 inhibition; Arfgap1-stimulated ARF1 GTP hydrolysis, GDP FP detection; inhibition, % at 16.5 µM; 0.26% of 360,000 active; AID 651572;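 active = inhibition above a per-plate limit, mean inhibition of low control wells plus 3 SD, cut at about 25% in these data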;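 also: 0% = DMSO wells with enzyme and 100% = wells lacking Arfgap1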
Target sequence (Q62848 1-136 limits assumed): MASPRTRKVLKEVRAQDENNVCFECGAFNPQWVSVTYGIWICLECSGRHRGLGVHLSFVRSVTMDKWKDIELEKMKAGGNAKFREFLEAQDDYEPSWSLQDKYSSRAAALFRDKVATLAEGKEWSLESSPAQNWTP
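Material: rat Arfgap1 catalytic domain, aa 1-136; also added: human ARF1(Δ1-17)-GTP substrate; compound dosing: one concentration, 16.5 µM, DMSO 1.26%; incubation: GTP hydrolysis reaction 2 h at 25 °C; measured by: Tracer-displacement fluorescence polarization with EDTA stop, 620/688 nm; evaluation: % inhibition from polarization; repeats: one replicate per compound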
ASAP1 GAP inh = blocks human ASAP1-stimulated Arf1 GTP hydrolysis; 0.19% of 360,000 active; inhibition, % at 16.5 µM; Q9ULH1; GDP FP detection; in the data active = inhibition above about 25%;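 also: 0% = vehicle with enzyme and substrate and 100% = no enzyme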
Target sequence (Q9ULH1 325-724 limits assumed): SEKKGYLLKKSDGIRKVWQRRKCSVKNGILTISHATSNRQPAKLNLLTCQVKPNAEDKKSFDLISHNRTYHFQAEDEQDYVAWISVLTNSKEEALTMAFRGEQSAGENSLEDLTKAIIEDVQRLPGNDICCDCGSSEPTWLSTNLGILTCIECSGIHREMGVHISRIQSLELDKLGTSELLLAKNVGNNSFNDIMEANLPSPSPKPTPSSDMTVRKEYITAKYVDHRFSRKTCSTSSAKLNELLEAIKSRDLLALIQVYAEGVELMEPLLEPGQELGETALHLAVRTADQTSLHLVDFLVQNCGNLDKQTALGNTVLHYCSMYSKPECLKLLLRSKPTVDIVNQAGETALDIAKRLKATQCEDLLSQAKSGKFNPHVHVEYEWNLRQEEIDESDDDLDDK
Rin1-Abl confirm = confirmation of inhibitors of human Rin1-Abl interaction. shares compounds with Rin1 Abl inh. TR-FRET Rin1-Abl binding, purified proteins. inhibition, % at 7.35 µM. 49% of 1,300 active. AID 602124
GFP quencher = GFP fluorescence interference artifact; shares compounds with Rin1 Abl inh; inhibitors/quenchers counterscreen; inhibition, % at 6.75 µM; 8.5% of 1,300 active;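 also: ABL1-eGFP fusion protein alone without its partner RIN1-SBP; 0% = protein with vehicle and 100% = wells lacking protein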
GFP quench dose = quenches GFP in dose response, Rin1-Abl counter-screen; shares compounds with Rin1 Abl inh; IC50, µM; GFP fluorescence interference/quenching counterscreen; 230 tested, under 10 active; AID 602182; call rule not given here;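 also: ABL1-eGFP fusion protein alone without its RIN1 binding partner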
An asterisk follows results filed as active; x = no result given; ! = repeats disagree. Rule as the data show it, unless noted: active = inhibition above about 6.5%; inactive = the rest.

SMILES | GalR3 antag | Rin1 Abl inh | ARFGAP1 inhibitor | ASAP1 GAP inh | Rin1-Abl confirm | GFP quencher | others
COc1ccc(/C=N/NC(=O)COc2ccc(Cl)cc2Cl)cc1Cn1nc(C)cc1C | -8 | 9.4* | 4 | -7 | 1 | 1
O=c1nccc(N/N=C/c2ccccc2)[nH]1 | -10 | 8.8* | -2 | 9 | 20* | -2 | GFP quench dose=>68
C[C@@H]1C=CCCO[C@]12C(=O)N(Cc1ccc(Br)cc1)c1cccc(Br)c12 | -8 | x | -7 | -11 | x | x
COC(C(=O)C(O)C(C)O)C1Cc2cc3cc(OC4CC(OC5CC(O)C(O)C(C)O5)C(O)C(C)O4)c(C)c(O)c3c(O)c2C(=O)C1OC1CC(OC2CC(OC3CC(O)C(OC)C(C)O3)C(O)C(C)O2)C(O)C(C)O1 (stereo not given) | -5 | 13* | -11 | -12 | 0 | -1
CC(C)C[C@H](NC(=O)C1CC1)C(=O)N1CCC[C@H]1C(=O)NCc1ccccc1 | 0 | x | -3 | -3 | x | x
OCCNc1ncnc2c1ncn2[C@H]1CN(Cc2ccc(-c3ccccc3)cc2)C[C@@H](CO)O1 | x | 24* | x | x | 28* | 0 | GFP quench dose=>68
O=C(c1ccc2c3n(nc2c1)-c1ccccc1CO3)N1CCCCC1 | -3 | -1 | -13 | 2 | x | x
Cc1ccc(/C=N/Nc2ccc(C(=O)O)cc2)o1 | -6 | 5 | -6 | -2 | x | x
CCOC(=O)CCCCCC(=O)Nc1ccc2c(c1)C(=O)N([C@@H](C)CO)C[C@@H](C)[C@H](CN(C)S(=O)(=O)c1cccs1)OCCCC[C@H](C)O2 | -8 | 8.2* | 1 | 2 | 6 | -1
Cc1ccccc1-n1c(SCC(=O)NC2CC2)nc2ccccc2c1=O | -6 | 10* | 4 | -9 | 0 | 0
COc1ccc(OC)c(CCNC(=O)c2ccc(NC3=NC4CS(=O)(=O)CC4S3)cc2)c1 (stereo not given) | x | 12* | -3 | -3 | 13* | 0
CC(=O)Nc1cc2nc3ccccc3oc-2cc1=O | -6 | x | x | 14 | x | x
COCCN=c1scc(-c2cccs2)n1/N=C/c1ccc(O)c(O)c1O | 2 | 13* | -2 | 23 | 11* | 10*
CC12CCC(=O)N1C(C(=O)Nc1nnc(SCc3ccccc3F)s1)CS2 (stereo not given) | -3 | 32* | -3 | 15 | 52* | -1 | GFP quench dose=>68
O=C(CC1SCCNC1=O)Nc1ccc(F)c(Cl)c1 (stereo not given) | -3 | 21* | -2 | 2 | 21* | 1 | GFP quench dose=>68
COc1ccccc1-c1cc(C(F)(F)F)nc(S(=O)(=O)CCCC(=O)Nc2cc(C)on2)n1 | 0 | 0 | 5 | 2 | x | x
C[C@@H]1COc2cc(N3CCOCC3)ccc2S(=O)(=O)N1 | -5 | x | -7 | -1 | x | x
OC[C@@H]1CN(Cc2ccc(-c3ccccc3)cc2)C[C@H](n2cnc3c(NCc4ccco4)ncnc32)O1 | -5 | 10* | -7 | 13 | 6.7* | -1
CN1CCCCC(NC(=O)c2cccc(F)c2)C1=O (stereo not given) | -9 | x | 2 | 11 | x | x
CCOC(=O)C1=C(C(=O)OCC)C2N(Cc3ccc(C#N)cc3)c3ccccc3[C@@]23C[C@@H](C(=O)OC)N(S(=O)(=O)c2c(C)noc2C)C3=N1 (stereo not given in full) | -3 | x | -4 | 8 | x | x
COc1ccc(/C=N/Nc2nnc(C)n2N)cc1OC | 9 | -4 | 4 | 14 | x | x
O=C(NC1CCCC1)[C@@H]1CCCN1C(=O)[C@@H](NS(=O)(=O)c1ccc(F)cc1F)c1ccccc1 | -6 | x | 0 | -12 | x | x
CC(=O)N1CCN(c2ccc(N3CCN(Cc4ccccc4)[C@H](C)C3)c(C)c2)[C@H](C)C1 | -5 | x | -4 | 3 | x | x
COc1ccc(-c2csc(-n3ncc(-c4ccccn4)c3N)n2)cc1 | -4 | -1 | -5 | 1 | x | x
O=C(CSCC(=O)Nc1nc(-c2ccc3c(c2)OCO3)cs1)Nc1nccs1 | x | -1 | -4 | 9 | x | x
SMILES | GalR3 antag | Rin1 Abl inh | ARFGAP1 inhibitor | ASAP1 GAP inh | Rin1-Abl confirm | GFP quencher | others
CC(=O)Nc1cccc(-c2ccnc3c2CC(C(=O)NCc2ccc(N(C)C)cc2)O3)c1 (stereo not given) | 1 | 17* | 9 | -7 | 10* | 1
COC(=O)C1=C(C)N(Cc2ccccc2C(F)(F)F)C(=NCc2ccc3c(c2)OCO3)NC1c1ccccc1C(F)(F)F (stereo not given) | -6 | x | 6 | 16 | x | x
CC(=O)NC(c1cccs1)c1cc(F)c2cccnc2c1O (stereo not given) | -3 | 17* | 8 | -13 | 13* | 4
O=S1(=O)N[C@@H](Cc2ccccc2)COc2cccc(NCCCN3CCOCC3)c21 | -6 | x | 7 | 4 | x | x
O=C(CSCc1c(Cl)cccc1Cl)Nc1ccc2c(c1)OCO2 | -5 | -3 | -11 | -4 | x | x
O=S1(=O)CCSC[C@@H](CN2CCN(c3ccccc3)CC2)N1 | -4 | x | 1 | -2 | x | x
COC(=O)COc1cccc(NC(=O)COc2ccccc2)c1 | -6 | 7.5* | 0 | 0 | -1 | 0
C[C@H]1[C@@H](c2ccccc2)Oc2c(Cl)cccc2S(=O)(=O)N1C | -8 | x | -1 | -9 | x | x
CNc1ccccc1C(C)(C)c1cc(-c2cccc(Br)c2)no1 | -9 | 3 | 11 | 1 | x | x
CCOC(=O)c1ccc(NC(=O)COc2ccccc2CNCCO)cc1 | -7 | 13* | -3 | 9 | 23* | -1 | GFP quench dose=>68
COc1ccc(-n2nnc3c(=O)n(CC(=O)N4CCCC4)cnc32)cc1 | -5 | 5.0* | 8 | 1 | -2 | 0
Cc1ccccc1S(=O)(=O)N(C)C[C@@H]1OCc2cn(nn2)CCCC(=O)N([C@@H](C)CO)C[C@H]1C | -3 | x | -12 | -20 | x | x
CC(=O)NC1=NN(C(C)=O)C(C)(c2ccco2)S1 (stereo not given) | 0 | 8.7* | -2 | 0 | -3 | 1
Cc1cccc(N2C(=O)C(CC(=O)Nc3cccc(F)c3)N(CCc3ccncc3)C2=O)c1 (stereo not given) | -3 | 5.3* | 1 | 1 | 0 | -1
O=C(Cc1c(F)cccc1Cl)NNC(=O)Nc1ccc2c(c1)OCO2 | -2 | 14* | 0 | 6 | 1 | 1
CCOC(=O)CCCCC(=O)c1[nH]c(=O)[nH]c1CSc1nc(-c2ccccc2)c(C#N)c(=O)[nH]1 | -4 | 61* | -2 | -5 | 75* | 1 | GFP quench dose=>68
CC(C)C(C(=O)NCc1ccccc1)N1CCN(CCN2CCOCC2)CC1 (stereo not given) | 0 | x | 6 | -9 | x | x
CCN=c1scc(C)n1/N=C/c1ccc(O)c(O)c1O | 0 | 20* | 6 | -3 | 16* | 12*
CN1CCN(c2ccc(CNC(=O)C3Cc4c(-c5ccc6c(c5)OCO6)ccnc4O3)cc2)CC1 (stereo not given) | -2 | 15* | 0 | 1 | 14* | -2
COc1ccccc1/C=N/NC(=O)C(=O)Nc1ccccc1OC(F)(F)C(F)F | -1 | 1 | -14 | -3 | x | x
O=C(OCCN1C(=O)c2ccccc2C1=O)c1cc(S(=O)(=O)N2CCOCC2)ccc1Cl | 6 | -1 | 7 | -9 | x | x
